Here are results for 1 compound from ChEMBL document CHEMBL1157664, “Aminopyridinecarboxamide-based inhibitors: Structure-activity relationship” (Bioorg Med Chem, 2010).

As usually defined, the IC50 is the concentration that inhibits the measured activity by half.

Molecules are shown by their SMILES. Activity calls are given as the source filed them. The rule behind the calls is not given here.

The nature of experiment [1]: Antiinflammatory activity in human synovial fibroblasts assessed as inhibition of IL-1-beta-stimulated IL8 production treated 1 hr before IL1-beta challenge measured after 18 hrs by ELISA. Format: functional. The gist of the method: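 Rheumatoid arthritis patient synovial fibroblasts seeded at 1.5 × 10^4 cells/well in DMEM + 15% FBS and left to attach overnight. Medium then changed to DMEM + 1% FBS. Cells pretreated 1 h with increasing compound concentrations (0.2% Me2SO final), then stimulated 18 h with 1 ng/mL IL-1β. Secreted IL-8 measured by ELISA against standard curves (4-parameter logistic). Cytotoxicity checked by Alamar Blue.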
In general terms: An ELISA detects its analyte on a solid surface through an enzyme-linked reagent.

The target in experiment [2] is T1, Inhibitor of nuclear factor kappa-B kinase subunit epsilon (Homo sapiens) (UniProt Q14164).
T1 sequence (whole entry): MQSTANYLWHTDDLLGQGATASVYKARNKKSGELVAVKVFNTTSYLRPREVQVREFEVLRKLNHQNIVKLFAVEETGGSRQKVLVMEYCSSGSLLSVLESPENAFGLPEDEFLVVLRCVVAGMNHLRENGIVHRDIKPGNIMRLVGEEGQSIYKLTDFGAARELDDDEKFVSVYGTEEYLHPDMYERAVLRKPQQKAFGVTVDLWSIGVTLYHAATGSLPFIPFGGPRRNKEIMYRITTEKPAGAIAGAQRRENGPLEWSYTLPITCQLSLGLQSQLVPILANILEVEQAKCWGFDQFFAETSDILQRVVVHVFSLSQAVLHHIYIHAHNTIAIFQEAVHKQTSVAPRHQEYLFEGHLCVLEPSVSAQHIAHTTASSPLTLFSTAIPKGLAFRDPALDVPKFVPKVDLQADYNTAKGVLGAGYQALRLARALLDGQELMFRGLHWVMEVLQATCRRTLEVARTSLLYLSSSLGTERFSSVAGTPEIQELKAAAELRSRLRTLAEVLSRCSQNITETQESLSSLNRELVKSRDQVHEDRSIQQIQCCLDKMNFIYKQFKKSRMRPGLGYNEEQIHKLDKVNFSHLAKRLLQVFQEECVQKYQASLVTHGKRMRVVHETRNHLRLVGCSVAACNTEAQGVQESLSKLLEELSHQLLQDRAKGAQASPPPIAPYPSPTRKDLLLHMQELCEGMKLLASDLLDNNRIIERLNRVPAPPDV
Description: Inhibition of IKKI.

Experiment [3] addresses T2, Inhibitor of nuclear factor kappa-B kinase subunit alpha (Homo sapiens, UniProt O15111).
T2 sequence (O15111 whole entry): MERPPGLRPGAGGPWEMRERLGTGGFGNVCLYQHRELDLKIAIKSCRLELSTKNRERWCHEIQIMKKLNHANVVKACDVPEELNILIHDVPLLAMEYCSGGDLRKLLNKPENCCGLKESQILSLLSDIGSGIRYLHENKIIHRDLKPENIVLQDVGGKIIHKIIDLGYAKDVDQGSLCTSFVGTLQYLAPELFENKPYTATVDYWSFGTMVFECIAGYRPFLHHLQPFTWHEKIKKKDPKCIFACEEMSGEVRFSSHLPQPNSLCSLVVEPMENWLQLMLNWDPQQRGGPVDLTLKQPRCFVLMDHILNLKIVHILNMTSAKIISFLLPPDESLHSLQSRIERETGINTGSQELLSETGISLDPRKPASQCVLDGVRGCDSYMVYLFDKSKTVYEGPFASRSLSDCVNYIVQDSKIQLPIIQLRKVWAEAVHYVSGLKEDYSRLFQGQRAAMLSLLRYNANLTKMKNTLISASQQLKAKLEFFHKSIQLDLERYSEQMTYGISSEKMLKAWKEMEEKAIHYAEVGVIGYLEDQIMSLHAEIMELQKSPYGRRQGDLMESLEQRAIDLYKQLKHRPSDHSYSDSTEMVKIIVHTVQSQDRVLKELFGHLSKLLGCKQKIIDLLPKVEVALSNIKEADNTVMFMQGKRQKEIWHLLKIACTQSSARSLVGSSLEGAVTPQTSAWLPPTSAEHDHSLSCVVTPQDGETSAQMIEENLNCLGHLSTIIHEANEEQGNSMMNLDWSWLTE
The experiment is described as follows: Inhibition of IKK1.

Experiment [4] deals with T3, Inhibitor of nuclear factor kappa-B kinase subunit beta (Homo sapiens, UniProt O14920).
T3 sequence (O14920 whole entry): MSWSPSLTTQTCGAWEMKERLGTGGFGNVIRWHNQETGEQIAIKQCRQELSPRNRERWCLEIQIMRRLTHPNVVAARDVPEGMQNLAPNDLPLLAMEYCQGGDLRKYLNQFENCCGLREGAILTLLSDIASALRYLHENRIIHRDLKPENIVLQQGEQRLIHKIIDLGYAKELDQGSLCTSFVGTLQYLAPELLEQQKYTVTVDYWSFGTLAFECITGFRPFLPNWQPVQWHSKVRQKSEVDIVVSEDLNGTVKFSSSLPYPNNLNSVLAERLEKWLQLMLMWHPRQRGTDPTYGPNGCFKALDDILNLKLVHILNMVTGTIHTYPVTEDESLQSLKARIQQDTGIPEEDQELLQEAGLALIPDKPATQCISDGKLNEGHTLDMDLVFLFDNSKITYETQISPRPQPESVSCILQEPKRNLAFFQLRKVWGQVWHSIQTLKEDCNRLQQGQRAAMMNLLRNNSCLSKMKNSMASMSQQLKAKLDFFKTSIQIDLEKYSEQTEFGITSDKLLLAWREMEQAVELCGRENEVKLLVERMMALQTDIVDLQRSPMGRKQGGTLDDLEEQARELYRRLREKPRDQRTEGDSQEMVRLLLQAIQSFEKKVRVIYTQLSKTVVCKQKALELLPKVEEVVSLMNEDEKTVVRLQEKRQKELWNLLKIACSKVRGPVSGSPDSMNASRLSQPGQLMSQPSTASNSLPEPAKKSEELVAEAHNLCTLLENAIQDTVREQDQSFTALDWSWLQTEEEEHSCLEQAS
Description: Inhibition of human recombinant IKK2-mediated transfer of [gamma33P]ATP to biotinylated IkappaBalpha after 30 mins by scintillation counting. A digest of the protocol:
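Recombinant human IKK-2 enzyme (46 nM/rxn, 200 ng/rxn). Substrate 5 µM biotinylated IκBα peptide (residues spanning Ser32/Ser36) with 1 µM ATP plus 0.1 µCi [γ-33P]ATP. Buffer 25 mM Hepes pH 7.6 with 1 mM DTT, 2 mM MgCl2, 2 mM MnCl2, 10 mM NaF. Incubated 30 min at 25 °C, stopped with AG1X8 resin in formate buffer pH 3. Supernatant ³³P read by scintillation counting.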

Experiment [5] addresses T4, Serine/threonine-protein kinase TBK1 (Homo sapiens) (UniProt Q9UHD2).
T4 sequence (whole entry): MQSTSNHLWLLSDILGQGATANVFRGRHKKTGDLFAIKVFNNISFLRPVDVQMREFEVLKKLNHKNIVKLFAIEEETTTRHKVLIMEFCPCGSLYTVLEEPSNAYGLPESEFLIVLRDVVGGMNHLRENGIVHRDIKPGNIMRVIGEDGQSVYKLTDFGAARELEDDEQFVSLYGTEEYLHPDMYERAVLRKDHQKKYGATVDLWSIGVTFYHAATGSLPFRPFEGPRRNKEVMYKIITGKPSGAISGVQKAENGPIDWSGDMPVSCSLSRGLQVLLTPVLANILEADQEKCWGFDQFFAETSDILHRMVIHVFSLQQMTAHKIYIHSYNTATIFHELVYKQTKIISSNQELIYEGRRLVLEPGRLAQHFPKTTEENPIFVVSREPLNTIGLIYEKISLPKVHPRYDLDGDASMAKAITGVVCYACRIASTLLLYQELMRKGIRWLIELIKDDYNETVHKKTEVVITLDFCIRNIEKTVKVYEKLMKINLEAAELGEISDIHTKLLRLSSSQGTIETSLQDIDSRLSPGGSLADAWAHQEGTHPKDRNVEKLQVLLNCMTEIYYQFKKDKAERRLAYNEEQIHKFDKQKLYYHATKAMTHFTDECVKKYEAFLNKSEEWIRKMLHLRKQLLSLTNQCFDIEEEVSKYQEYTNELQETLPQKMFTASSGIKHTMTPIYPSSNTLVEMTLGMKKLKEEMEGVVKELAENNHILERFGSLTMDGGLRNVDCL
Description: Inhibition of TBK1.

Turning to `CN1CCN(c2cc(C(=O)Nc3ccc4c(c3)-c3c(c(C(N)=O)nn3-c3ccc(F)cc3)CC4)c(Cl)cn2)CC1`, the concentration for half-maximal inhibition (IC50) in experiment [1] is 940 nM; in experiment [3], 14000 nM; in experiment [4], 25 nM. For the same compound, the inhibition entry in experiment [2] and in experiment [5] was “inactive” each time.
